Published values of several laboratories.
Each line is one published result; the experiments were not run side by side.
Target: Serine/threonine-protein kinase WNK2 (WNK2, Homo sapiens, UniProt Q9Y3S1)

N[C@@H]1CCN(c2nccc(-c3cnn4ncccc34)n2)C1
remaining binding (binding; 1 µM): 95%

O=C(Nc1c[nH]nc1C(=O)NC1CCNCC1)c1cc(F)cc(F)c1
remaining binding (binding; competition with immobilised ligand; 1 µM): 100%

CCS(=O)(=O)c1cc2cc(C[C@@](O)(CC(C)(C)c3ccc(F)cc3C(N)=O)C(F)(F)F)[nH]c2cn1
remaining binding (cell-free assay; competition with immobilised ligand; 1 µM): 46%

CN(C)c1nccc(-c2cnc3ncccn23)n1
remaining binding (binding; 1 µM): 94%

Cc1c(NC(=O)c2cc(C(N)=O)nc3cc(F)ccc23)c(C(F)(F)F)nn1Cc1ccc(C(C)(C)C)cc1
remaining binding (cell-free assay; competition with immobilised ligand; 1 µM): 100%

C[C@H]1CCN(c2nccc(-c3cnn4ncccc34)n2)C1
remaining binding (binding; 1 µM): 98%

FC(F)(F)Oc1cccc(-c2cnc3ccc(-c4ccncc4)nn23)c1
remaining binding (binding; competition with immobilised ligand; 5 µM): 86%

O=C(c1ccc(Nc2nccc(-c3cc4ccccc4s3)n2)cc1)N1CCC(N2CCCC2)CC1
remaining binding (binding; competition with immobilised ligand; 1 µM): 87%

CNCc1ccccc1-c1csc([C@H](C)Nc2nc(C)nc3cc(OC)c(OC)cc23)c1
remaining binding (cell-free assay; competition with immobilised ligand; 1 µM): 99%

O=C(c1ccc(Nc2ncc(Cl)c(-c3ccc(Cl)s3)n2)cc1)N1CCC(N2CCCC2)CC1
remaining binding (binding; competition with immobilised ligand; 1 µM): 88%

F[C@@H]1CCN(c2nccc(-c3cnn4ncccc34)n2)C1
remaining binding (binding; 1 µM): 100%

Cc1cnc(Nc2ccc(C(=O)N3CCC(N4CCCC4)CC3)cc2)nc1-c1cc2ccccc2s1
remaining binding (binding; competition with immobilised ligand; 1 µM): 69%

CC1CCCN1c1nccc(-c2cnn3ncccc23)n1 (centres unmarked)
remaining binding (binding; 1 µM): 100%

C[C@@H](c1ccc(-n2cnc3c(N)ncnc32)cc1)N1CCc2nn(C)c(Cc3ccccc3)c2C1=O
remaining binding (binding; competition with immobilised ligand; 0.1 µM): 65%

CC(C)(O)c1cncc(-c2nc3ccc(F)cc3n2C2CC2)c1
remaining binding (cell-free assay; competition with immobilised ligand; 1 µM): 100%

COc1ccnn2ncc(-c3ccnc(N(C)C)n3)c12
remaining binding (binding; 1 µM): 100%

CCc1ccccc1C(=O)Nc1n[nH]c2c(C)c(F)c(C3C(C#N)=C(C)N(C)C(C)=C3C#N)cc12
remaining binding (cell-free assay; competition with immobilised ligand; 1 µM): 100%

COc1cnc(Nc2cccc(S(N)(=O)=O)c2)nc1N1CCN(c2ccccc2)CC1
remaining binding (binding; competition with immobilised ligand; 1 µM): 35%

CCC(=N\O)/C(C)=C/c1ccc(F)cc1
remaining binding (cell-free assay; competition with immobilised ligand; 1 µM): 80%

C=CC(=O)N1CCC(C(=O)NCC(=O)N2CCN(c3nc(-c4cnc(N)nc4C(F)F)nc(N4CCOCC4)n3)CC2)CC1
remaining binding (binding; competition with immobilised ligand; 1 µM): 92%
